Shown are actives, neighbours in structure and some others; about 1.5% of the full set was active somewhere.
RAD52 inh – RAD52 (human) annealing inhibition; P43351; recombinant RAD52 DNA annealing, FRET fluorescence; inhibition, % at 18.7 µM; 360,000 tested, 0.46% active; AID 651710;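 active means every replicate showing at least 50% inhibition; inconclusive means mean inhibition at least 50% but not in every replicate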
MLL AF4-AF9 inh – blocks AF4 peptide binding to human AF9; P42568; AlphaScreen, biotin-AF4 peptide binding to FLAG-AF9; inhibition, % at 10 µM; 350,000 tested, 0.47% active;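 active means every replicate reaching a set inhibition limit, whatever the replicate mean, cut at about 25% in these data; inconclusive means mean inhibition reaches that limit but some replicates miss it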;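 further: 0% = plate neutral control median and 100% = total signal loss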
S100A4 MyoIIA – S100A4-myosin IIA interaction inhibition | S100A4/TAMRA-MyoIIA peptide fluorescence polarization | inhibition, % at 10.7 µM | 360,000 tested, 0.14% active;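 active means mean inhibition of at least 70% across replicates, with every replicate also reaching that level; inconclusive means mean inhibition reaches 70% but some replicates fall short; inactive means mean inhibition below 70%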
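assay system = human S100A4 monomer with TAMRA-labelled myosin IIA peptide | also added = labelled myosin peptide probe, 5 nM | incubation = 5 min between mix addition and reading | control set = DMSO and TFP controls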
RAD54 branch – RAD54 (human) branch migration inhibition; RAD54 Holliday junction branch migration, FAM/BHQ fluorescence; inhibition, % at 10.4 µM; 360,000 tested, 0.14% active; AID 602329;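 active means mean normalized replicate activity at least 40 and at least half of replicates scoring 40 or more; inconclusive means only one of the two criteria met; inactive means mean below 40 and under half of replicates reaching 40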;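 further: 0% = median of neutral control wells and 100% = median of positive control wells; inhibitors cause a drop in the FAM fluorescence signal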
Target sequence (Q92698 whole entry, looked up): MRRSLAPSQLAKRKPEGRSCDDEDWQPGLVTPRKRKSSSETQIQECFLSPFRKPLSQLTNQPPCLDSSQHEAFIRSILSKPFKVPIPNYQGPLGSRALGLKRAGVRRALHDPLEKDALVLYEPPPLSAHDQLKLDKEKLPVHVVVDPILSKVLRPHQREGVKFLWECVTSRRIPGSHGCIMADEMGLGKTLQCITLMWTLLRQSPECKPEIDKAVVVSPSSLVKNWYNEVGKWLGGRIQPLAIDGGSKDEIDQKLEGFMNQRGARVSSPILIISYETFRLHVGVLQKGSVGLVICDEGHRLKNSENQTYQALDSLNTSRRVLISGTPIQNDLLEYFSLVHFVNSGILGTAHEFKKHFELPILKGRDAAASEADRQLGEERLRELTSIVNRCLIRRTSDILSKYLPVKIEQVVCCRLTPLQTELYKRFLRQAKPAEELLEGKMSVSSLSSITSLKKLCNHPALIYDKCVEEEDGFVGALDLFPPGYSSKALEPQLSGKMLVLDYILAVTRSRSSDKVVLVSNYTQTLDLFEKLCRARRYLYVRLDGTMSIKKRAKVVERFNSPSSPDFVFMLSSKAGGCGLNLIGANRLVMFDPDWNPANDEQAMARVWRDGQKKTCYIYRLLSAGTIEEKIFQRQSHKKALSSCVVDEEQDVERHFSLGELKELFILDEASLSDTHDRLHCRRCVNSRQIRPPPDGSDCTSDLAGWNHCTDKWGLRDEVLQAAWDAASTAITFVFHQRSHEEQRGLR
dFosB act – mouse delta FosB homodimer activation; P13346; purified delta FosB, TAMRA-CDK5 oligo fluorescence polarization; percent of positive-control signal above neutral wells; activation, % at 25 µM; 340,000 tested, 0.99% active; AID 493131;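 active means mean activation above about 17%, with every replicate also reaching it, limit read from the data, passing the limit was not always enough; inconclusive means only one of the two conditions met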
The depositor's hits bear a star; ? = inconclusive; . = not tested or not shown.

SMILES	RAD52 inh	MLL AF4-AF9 inh	S100A4 MyoIIA	RAD54 branch	dFosB act
O=C(Oc1ccc(/C=N/NC(=O)c2ccccn2)cc1)c1ccc(Br)cc1	-14	-3	-3	-5	2
COc1ccccc1/C=C/C=N/NC(=O)Cc1cccn1C	-35	56*	3	.	-3
COc1ccc(NC(=O)N(C)C[C@@H]2Oc3ccc(N(C)C)cc3C(=O)N([C@H](C)CO)C[C@@H]2C)cc1	9	0	35	2	.
C/C=C/c1cnc2c(c1)C(=O)N([C@@H](C)CO)C[C@@H](C)[C@H](CN(C)S(=O)(=O)c1ccccc1F)O2	21	0	13	-4	.
CC(C)Cc1nc(C(N)=O)c2[nH]c(=O)n(-c3ccc(F)cc3)c2n1	-5	-2	-1	-11	-14
CCc1ccc2nc(N(CCN(C)C)C(=O)c3ccc4ccccc4c3)sc2c1	.	.	.	2	22*
CCc1nnc(NC(=O)c2ccc(-c3cc(C(F)(F)F)ccc3Cl)o2)s1	.	.	.	3	-7
COc1ccc(S(=O)(=O)NC[C@H]2CC[C@H]3[C@H](CN3Cc3cc(F)ccc3F)O2)cc1	66*	-1	7	.	.
C[C@H]1CCCCO[C@H](CN(C)C(=O)c2ccccc2)[C@@H](C)CN([C@@H](C)CO)C(=O)c2cc(NC(=O)NC3CCCCC3)ccc2O1	5	0	114*	1	.
O=C(C[C@@H]1CC[C@@H]2[C@H](COC[C@@H](O)CN2S(=O)(=O)c2cccc(Cl)c2)O1)NCCCN1CCOCC1	.	.	.	-2	.
CO[C@H]1CN(C)C(=O)c2cc(NS(C)(=O)=O)ccc2OC[C@@H](C)N(C(=O)C2CCCCC2)C[C@@H]1C	-1	-2	-14	2	.
C[C@H](CO)N1C[C@H](C)[C@@H](CN(C)Cc2ccc(C(F)(F)F)cc2)Oc2ccc(N(C)C)cc2CC1=O	4	33*	14	1	.
COc1ccc(/C=C2\SC(=S)N(CCC(=O)NCCc3ccc(O)cc3)C2=O)cc1	-19	-1	1	-8	38*
CCC(=O)N1CC2(CN(S(C)(=O)=O)C2)c2c(n(C)c3cc(OC)ccc23)[C@@H]1CO	-3	1	-7	.	.
CC(=O)N1CCN(CCN2C(C)=CC(=C(C#N)C#N)C=C2C)CC1	-19	1	-2	6	0
COc1ccccc1/C=C/c1ccc2cccc(O)c2n1	-7	27*	-6	7	-12
CCN(CC)CCNC(=O)c1cc2c(=O)n(CC)c3ccccc3c2s1	-5	2	-4	28	-41
C[C@@H]1CN([C@@H](C)CO)C(=O)c2cc(N(C)C)ccc2O[C@H]1CN(C)Cc1ccc(-c2ccccc2)cc1	7	34*	-4	-11	.
Nc1ccc(S(=O)(=O)NCC(=O)OCCOc2ccccc2)cc1[N+](=O)[O-]	-8	3	-4	3	-1
Cc1ccccc1/C=C\c1nc2ccccc2c(=O)n1Cc1ccccc1	.	.	.	.	-1
FC(F)(F)c1cccc(NC(=S)N(CCCN2CCCC2)Cc2cccn2Cc2ccc(Cl)cc2)c1	37	15	1	-5	45*
O=C(Nc1cccnc1)c1ccc(COc2ccccc2Br)o1	.	.	.	-2	0
COc1cc2[nH]c(=S)n(Cc3cccs3)c(=O)c2cc1OC	-8	-8	-6	2	19*
C[C@@H]1CCCCO[C@H](CN(C)C(=O)c2ccncc2)[C@H](C)CN([C@@H](C)CO)C(=O)c2cc(NC(=O)Cc3ccccc3)ccc2O1	-3	1	7	-15	.
Cc1cc(/C=C\c2ccccc2)nc2ccccc12	-3	26*	-1	.	-20
C[C@@H]1CN([C@@H](C)CO)C(=O)Cc2cc(N(C)C)ccc2O[C@H]1CN(C)Cc1ccc(-c2ccccc2)cc1	7	74*	-23	-8	.
C[C@@H]1CCCCO[C@@H](CN(C)Cc2ccc3c(c2)OCO3)[C@@H](C)CN([C@@H](C)CO)C(=O)c2cc(NC(=O)c3ccccc3)ccc2O1	17	3	5	2	.
CC(C)CNC(=O)COC(=O)c1cccc(S(=O)(=O)NCC(F)(F)F)c1	-7	25*	0	-1	-6
Cc1c2c(cc3c1[nH]c1ccccc13)C=NCC2	9	0	-25	58*	-1
OC[C@@H]1[C@@H](c2ccc(C#Cc3ccccc3F)cc2)[C@H]2CN(CC3CCOCC3)CCCCN12	53*	12	-1	-5	.
